Compound activity from PubChem.
JNK3 blocker = blocks human JNK3 kinase activity; P53779; purified JNK3 kinase activity, HTS; inhibition, % at 8 µM; 60,000 compounds, 0.61% hits; AID 746; in the data active means inhibition above about 17%
PKA kinase inh = PKA (human) kinase inhibition. P17612. PKA Kemptide phosphorylation, Kinase-Glo ATP luminescence. inhibition, % at 6 µM. 65,000 compounds, 0.1% hits. AID 524;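 active means inhibition above the screen-wide mean inhibition plus 3 SD, cut at about 21% in these data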
MT1-MMP txn act = activates MT1-MMP transcription | activation factor at 10 µM | HT1080 MT1-MMP promoter luciferase reporter, luminescence, overnight; hits give high values | 86,000 compounds, 0.16% hits;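 active means activation factor of at least 2 for MT1-MMP transcription at 10 µM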
SF-1 act = activates the human nuclear receptor SF-1; activation, % at 10 µM; CHO-K1 Gal4-SF-1 LBD luciferase reporter; % increase over DMSO SF-1-specific signal; 65,000 compounds, 1.9% hits;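 active means activation above the mean activation of all tested compounds plus 3 SD, cut at about 50% in these data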
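Material: CHO-K1 cells with Gal4–hSF-1 LBD chimera plus Gal4-driven luciferase / Input: 4,000 CHO-K1 cells per well / Incubation: compound exposure 20 h at 37 °C / Signal: luminescence read 15 min after SteadyLite luciferase reagent, after room-temperature equilibration / Read-out: percent activation versus DMSO / Benchmarks: DMSO negative control and −SF1 background wells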
ROCK2 inh = ROCK2 (human) kinase inhibition. 60,000 compounds, 0.35% hits. purified ROCK2, Kinase-Glo ATP depletion luminescence. AID 604. inhibition, % at 6 µM;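 active means inhibition above the screen-wide mean inhibition plus 3 SD, cut at about 18% in these data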
Target sequence (O75116 whole entry, looked up): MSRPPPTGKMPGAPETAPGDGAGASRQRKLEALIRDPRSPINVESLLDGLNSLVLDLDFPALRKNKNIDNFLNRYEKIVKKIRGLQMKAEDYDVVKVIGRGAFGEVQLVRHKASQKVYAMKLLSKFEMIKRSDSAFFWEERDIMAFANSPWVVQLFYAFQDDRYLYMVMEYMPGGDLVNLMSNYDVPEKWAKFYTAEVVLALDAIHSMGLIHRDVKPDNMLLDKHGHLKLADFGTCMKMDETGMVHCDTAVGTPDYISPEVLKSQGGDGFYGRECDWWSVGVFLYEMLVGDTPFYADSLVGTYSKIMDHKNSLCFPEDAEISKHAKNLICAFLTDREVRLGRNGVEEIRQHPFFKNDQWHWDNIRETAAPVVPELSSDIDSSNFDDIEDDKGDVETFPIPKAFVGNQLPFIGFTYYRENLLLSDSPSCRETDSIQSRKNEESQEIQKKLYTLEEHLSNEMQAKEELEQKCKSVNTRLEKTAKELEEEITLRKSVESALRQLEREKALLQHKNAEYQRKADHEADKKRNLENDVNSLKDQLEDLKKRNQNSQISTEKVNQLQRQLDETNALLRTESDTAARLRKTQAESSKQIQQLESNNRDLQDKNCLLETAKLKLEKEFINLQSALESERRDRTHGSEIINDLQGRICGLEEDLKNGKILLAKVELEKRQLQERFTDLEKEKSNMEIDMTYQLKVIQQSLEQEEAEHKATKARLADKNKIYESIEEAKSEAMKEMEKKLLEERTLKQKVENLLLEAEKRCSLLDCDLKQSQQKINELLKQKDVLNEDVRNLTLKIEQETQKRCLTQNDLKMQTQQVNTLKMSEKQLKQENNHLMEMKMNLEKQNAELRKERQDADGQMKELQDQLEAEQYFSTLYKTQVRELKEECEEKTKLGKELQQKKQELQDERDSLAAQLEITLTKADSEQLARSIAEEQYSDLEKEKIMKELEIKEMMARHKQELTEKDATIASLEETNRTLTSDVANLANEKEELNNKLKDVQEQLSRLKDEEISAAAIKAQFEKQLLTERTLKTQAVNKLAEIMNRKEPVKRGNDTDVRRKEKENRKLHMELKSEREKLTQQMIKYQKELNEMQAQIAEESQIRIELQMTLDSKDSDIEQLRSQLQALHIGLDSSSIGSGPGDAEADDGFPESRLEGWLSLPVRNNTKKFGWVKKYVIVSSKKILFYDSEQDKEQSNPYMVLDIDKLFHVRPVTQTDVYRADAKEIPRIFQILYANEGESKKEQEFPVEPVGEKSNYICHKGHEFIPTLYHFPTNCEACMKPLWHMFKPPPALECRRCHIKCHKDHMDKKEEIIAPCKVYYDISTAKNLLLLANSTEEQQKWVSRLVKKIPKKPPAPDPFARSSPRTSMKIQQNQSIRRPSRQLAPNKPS
RORa activator = activates the human nuclear receptor RORA. P35398. CHO-K1 Gal4-RORA LBD luciferase reporter, luminescence; percent increase over mock-subtracted basal signal. activation, % at 10 µM. AID 560. 65,000 compounds, 1.5% hits;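 active means activation above the mean of all tested compounds plus 3 SD, cut at about 49% in these data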
Large screens that a line does not name were inactive. Most compounds without a hit are left out; they make up all but 2.5% or so of the library.

CCOc1ccccc1-c1nc(-c2ccncc2)no1	none (no result: JNK3 blocker, PKA kinase inh, SF-1 act, ROCK2 inh, RORa activator)
CCOc1ccc2nc(-c3ccccc3)[nH]c2c1	RORa activator 67
Cc1cccc(-n2ncc3c(N(C)Cc4ccccc4)ncnc32)c1	SF-1 act 64, RORa activator 56
CC(=O)N=C(N)Sc1nc2ccccc2[nH]1	SF-1 act 98
CC(C)CN(CC(C)C)c1nnc(N)s1	none
CC(Sc1nc2ccccc2[nH]1)C(=O)O (stereo not given)	none (no result: JNK3 blocker, PKA kinase inh, SF-1 act, ROCK2 inh, RORa activator)
CCOC(=O)c1c(-c2ccccc2)[nH]c2ccc(O)cc12	JNK3 blocker 42
CCCc1cc(=O)n2[nH]c(C)cc2n1	none
COc1ccc2nc(NC(=O)Cc3ccc(OC)c(S(=O)(=O)N4CCOCC4)c3)sc2c1	JNK3 blocker 29
COC(=O)C1=C(NC(=O)c2ccc(C)c(C)c2)CCS1	none (no result: MT1-MMP txn act)
O=C(Oc1cccc(N2C(=O)CCC2=O)c1)C1CC(=O)N(c2ccc(F)cc2)C1 (stereo not given)	none
CC1(C)OCC(CSC2=C(SCC3COC(C)(C)O3)C(=O)c3ncccc3C2=O)O1 (stereo not given)	none (no result: JNK3 blocker, PKA kinase inh, SF-1 act, ROCK2 inh, RORa activator)
CCN(CC)c1ccc(-c2nc3cnccc3n2C)cc1	RORa activator 67
Cc1ccc(-c2noc(CSc3nc(N)cc(N)n3)n2)cc1	SF-1 act 61, RORa activator 58
CSc1nnc2n(Cc3ccccc3)c(=O)c3c4c(sc3n12)COC(C(C)C)C4 (stereo not given)	none (no result: JNK3 blocker, PKA kinase inh, SF-1 act, ROCK2 inh, RORa activator)
O=C1CC(c2ccco2)Sc2nc3ccccc3n21 (stereo not given)	none
Cc1ccc(NC(=O)c2ocnc2C)cc1Cl	SF-1 act 72, RORa activator 61 (no result: JNK3 blocker, ROCK2 inh)
CCN1CCN(c2ncnc3c2cnn3-c2ccccc2)CC1	SF-1 act 56
CCCSc1nnc(-c2c[nH]c3ccccc23)n1C	SF-1 act 52
COc1ccc(C(=O)NCc2cn3c(C)csc3n2)cc1OC	JNK3 blocker 17
COc1ccc2c(c1)Cc1sc(NC(=O)c3ccco3)nc1-2	none (no result: JNK3 blocker, PKA kinase inh, SF-1 act, ROCK2 inh, RORa activator)
Cc1cc(NC(=O)C2C3C(=O)N(CCC(C)C)C(C(=O)NCc4ccccc4)C34C=CC2(C)O4)no1 (stereo not given)	none
CCC(C)C(NC(=O)c1ccccc1NC(=O)c1ccc(OC)cc1)C(=O)NCc1ccco1 (stereo not given)	none
COc1ccc(-c2noc(-c3ccccc3Cl)n2)cc1OC	RORa activator 82
COc1cccc(NC(=O)C2CCCN(S(=O)(=O)c3cccc4cccnc34)C2)c1 (stereo not given)	none
C=CCn1c(Cc2ccc(OC)cc2)nnc1SCC(=O)NCCc1ccccc1	none (no result: JNK3 blocker, PKA kinase inh, SF-1 act, ROCK2 inh, RORa activator)
CC(C)CNS(=O)(=O)c1ccc(C(=O)Nc2ccc3c(c2)OCCO3)cc1	RORa activator 73
CCOc1ccc2nc(NC(=O)c3cnccn3)sc2c1	RORa activator 86
CCOc1ccc(C(=O)Nc2ccc3c(c2)OCCO3)cc1OC	SF-1 act 56
O=C(NC1CCCC1)c1cccnc1N1CCCCCC1	JNK3 blocker 34
Cc1c(NC(=O)C2(c3ccccc3)CCCC2)c(=O)n(-c2ccccc2)n1C	none (no result: JNK3 blocker, PKA kinase inh, SF-1 act, ROCK2 inh, RORa activator)
Brc1ccc(-c2nc(-c3cccnc3)no2)o1	SF-1 act 66
CCC/C=C(\CCC)C(NS(=O)(=O)c1ccc(Cl)cc1)c1ccccc1 (stereo not given)	none (no result: JNK3 blocker, PKA kinase inh, SF-1 act, ROCK2 inh, RORa activator)
COCCNC(=O)c1cc(-c2cccs2)on1	RORa activator 145
c1csc(CSc2nc3ccccc3s2)c1	SF-1 act 52
S=c1[nH]nc(-c2cccc(Br)c2)o1	JNK3 blocker 19
Cc1nnc(NC(=O)C2COc3ccccc3O2)s1 (stereo not given)	SF-1 act 52
COc1ccc2c(c1)Cc1sc(NC(C)=O)nc1-2	SF-1 act 77
CCOC(=O)CSc1nc(-c2cccs2)nc2c1c(=O)n(C)c(=O)n2C	none
O=Cc1cn(-c2ccccc2)nc1-c1ccc2c(c1)OCCO2	MT1-MMP txn act 2 (no result: JNK3 blocker, PKA kinase inh, SF-1 act, ROCK2 inh, RORa activator)
CCOC(=O)C1=C(CCc2ccccc2)NC(=O)NC1c1ccc(Cl)cc1 (stereo not given)	none (no result: JNK3 blocker, PKA kinase inh, SF-1 act, ROCK2 inh, RORa activator)
Cc1csc(-c2coc3cc(O)cc(C)c3c2=O)n1	SF-1 act 68, RORa activator 66
Cc1nnc(NC(=O)c2c(-c3ccccc3)noc2C)s1	none (no result: JNK3 blocker, PKA kinase inh, SF-1 act, ROCK2 inh, RORa activator)
CCC/C=C(\CCC)C(NS(=O)(=O)c1ccc(-c2ccccc2)cc1)c1ccc(C(=O)OC)cc1 (stereo not given)	none (no result: JNK3 blocker, PKA kinase inh, SF-1 act, ROCK2 inh, RORa activator)
O=C(NCc1ccc2c(c1)OCO2)c1ccc2c(c1)OCCO2	none (no result: JNK3 blocker, PKA kinase inh, SF-1 act, ROCK2 inh, RORa activator)
O=C(c1cccc(F)c1)N1CCCC(C(=O)N2CCCC2)C1 (stereo not given)	JNK3 blocker 35
COc1ccc(C(=O)n2c(-c3ccco3)nc3ccccc32)cc1	RORa activator 65
NC(=O)c1cc(Br)cc2c3c([nH]c12)CCCC3	JNK3 blocker 55
CC(=O)N(Cc1cc(=O)[nH]c2ccccc12)c1ccccc1	none
CCCC(=O)Nc1nc2ccc(OC)cc2s1	SF-1 act 54, RORa activator 56
O=C1c2ccccc2CC1(Cc1ccccc1)Cc1ccccc1	none (no result: JNK3 blocker, PKA kinase inh, SF-1 act, ROCK2 inh, RORa activator)
COC(=O)COc1ccc(Oc2nc(SC)nc(N(C)C)n2)nn1	none
O=C(c1ccc(Cl)cc1)c1cnc2ccccn12	none (no result: JNK3 blocker, PKA kinase inh, SF-1 act, ROCK2 inh, RORa activator)
C[C@@H](C(=O)NCc1nc2ccccc2[nH]1)[C@@H]1C[C@@]1(C)[C@@H](NC(=O)OCc1ccccc1)c1ccccc1	none (no result: JNK3 blocker, PKA kinase inh, SF-1 act, ROCK2 inh, RORa activator)
Cc1ccc2nc3ccc(N4CCCC4)nn3c(=O)c2c1	RORa activator 54
Cc1ccc(CNC(=O)[C@H](C)[C@@H]2C[C@@]2(C)[C@@H](NC(=O)OCc2ccccc2)c2ccccc2)o1	none (no result: JNK3 blocker, PKA kinase inh, SF-1 act, ROCK2 inh, RORa activator)
O=C(Nc1ccc(CN2CCOCC2)cc1)c1ccc(-c2ccc(Br)cc2)o1	none
CC1CC(C)CN(c2ncnc3c2cnn3-c2ccc(Cl)cc2)C1 (stereo not given)	SF-1 act 71, RORa activator 54
COc1cc(C(=O)NCc2cn3ccsc3n2)cc(OC)c1OC	JNK3 blocker 24
COc1ccc(-c2nnn(CCC(=O)O)n2)cc1	none (no result: JNK3 blocker, PKA kinase inh, SF-1 act, ROCK2 inh, RORa activator)
c1ccc2[nH]c(SCc3ccc(-c4nnco4)cc3)nc2c1	none
Cc1cnc(NC(=O)COc2ccccc2)s1	SF-1 act 82, RORa activator 54
c1ccc(-n2cnnc2SCc2cn3ccsc3n2)cc1	none
O=S(=O)(Nc1nc2ccccc2nc1N1CCN(c2ccccc2F)CC1)c1ccc(Cl)cc1	none (no result: JNK3 blocker, PKA kinase inh, SF-1 act, ROCK2 inh, RORa activator)
O=C(NCc1ccc2c(c1)OCO2)c1ccc2snnc2c1	ROCK2 inh 38
COc1ccc2nc(NC(=O)CSc3ccccc3)sc2c1	none (no result: JNK3 blocker, PKA kinase inh, SF-1 act, ROCK2 inh, RORa activator)
O=C(Cn1cnc2c(oc3ccccc32)c1=O)c1ccccc1	SF-1 act 61, RORa activator 93
COc1cc(CC(=O)OCC(=O)Nc2ncc(Cl)cc2Cl)cc(OC)c1OC	none
COc1ccc(C(CC(=O)Nc2nccs2)n2cccc2)cc1 (stereo not given)	SF-1 act 55
CN(C)c1ccc(CNC(=O)C2(C)C=CCN2C(=O)c2ccccc2)cc1 (stereo not given)	none (no result: JNK3 blocker, PKA kinase inh, SF-1 act, ROCK2 inh, RORa activator)
COc1cccc(-c2nc(-c3ccccn3)no2)c1OC	SF-1 act 50
CCN(CC)C(=O)CSc1ncnc2sc(-c3ccccc3)cc12	none (no result: JNK3 blocker, PKA kinase inh, SF-1 act, ROCK2 inh, RORa activator)
c1csc(CSc2nnc3sc4ccccc4n23)c1	RORa activator 51
O=C1NC(c2ccc3c(c2)OCO3)Nc2ccccc21 (stereo not given)	SF-1 act 72, RORa activator 63
CCSc1nnc(NC(=O)c2cccc(OCc3c(C)noc3C)c2)s1	none (no result: JNK3 blocker, ROCK2 inh)
